In brackets after ≈: the same amount, converted by molar mass. Activity calls are given as the source filed them. The calls are words filed in the database; no cut-off is given here.
How the values were obtained:
[1] = test system: Mycobacterium tuberculosis; test: Antitubercular activity against Mycobacterium tuberculosis H37Rv ATCC 27294 assessed as reduction of relative light unit at 1 ug/ml after 72 hrs by luciferase reporter phage assay relative to control; assay type: functional, H37Rv ATTC 27294; design: scale not given: the % may be the effect or the level left
In short: (§1)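 Luciferase reporter phage assay. Luminescence (RLU) integrated for 10 s on a luminometer, in duplicate per sample and averaged. Percent RLU reduction calculated against untreated control. Run repeated if the control mean RLU was below 1000.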

[2] = test system: Mycobacterium tuberculosis; test: Antitubercular activity against Mycobacterium tuberculosis H37Rv ATCC 27294 assessed as reduction of relative light unit at 2 ug/ml after 72 hrs by luciferase reporter phage assay relative to control; assay type: functional, H37Rv ATTC 27294; design: scale not given: the % may be the effect or the level left; in short: as §1
Bacillus subtilis [3] = test: Antibacterial activity against Bacillus subtilis NCIM 2439 after 24 hrs by twofold serial dilution method; assay type: functional; conditions: NCIM 2439, 24 h
In short: (§2)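 Two-fold serial dilution in nutrient broth; compounds from 1 mg mL^-1 DMSO stocks, 0.2 mL into 1.8 mL seeded broth, then six serial dilutions. Inoculum from 24-h nutrient agar cultures grown at 37 ± 1 °C, final 10⁵ cfu mL^-1, pH 7.4 ± 0.2. Incubated at 37 ± 1 °C. MIC read visually after 24 h. Seeded-broth and solvent controls included.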

Klebsiella pneumoniae [4] = test: Antibacterial activity against Klebsiella pneumoniae after 24 hrs by twofold serial dilution method; assay type: functional; in short: as §2
Escherichia coli [5] = test: Antibacterial activity against Escherichia coli NCIM 2345 after 24 hrs by twofold serial dilution method; assay type: functional; conditions: NCIM 2345, 24 h; in short: as §2
Staphylococcus aureus = test: Antibacterial activity against Staphylococcus aureus NCIM 2492 after 24 hrs by twofold serial dilution method; assay type: functional; conditions: NCIM 2492, 24 h; in short: as §2
Candida albicans [6] = test: Antifungal activity against Candida albicans-6 NCIM C27 after 72 to 96 hrs by twofold serial dilution method; assay type: functional
In short: (§3)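 Two-fold serial dilution in Sabouraud dextrose broth; compounds from 1 mg mL^-1 DMSO stocks, 0.2 mL into 1.8 mL seeded broth, then six serial dilutions. Spores from 24-h to 7-day Sabouraud agar slants, final 1.1–1.5 × 10² cfu mL^-1, pH 7.4 ± 0.2. Incubated at 28 ± 1 °C. MIC read visually after 72–96 h. Seeded-broth and solvent controls included.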

Candida albicans [7] = test: Antifungal activity against Candida albicans NCIM C27 after 72 to 96 hrs by twofold serial dilution method; assay type: functional; in short: as §3
Aspergillus niger = test: Antifungal activity against Aspergillus niger NCIM 590 after 72 to 96 hrs by twofold serial dilution method; assay type: functional; in short: as §3
Candida albicans [8] = test: Antifungal activity against Candida albicans-51 NCIM C27 after 72 to 96 hrs by twofold serial dilution method; assay type: functional; in short: as §3
Aspergillus flavus [9] = test: Antifungal activity against Aspergillus flavus NCIM 539 after 72 to 96 hrs by twofold serial dilution method; assay type: functional; in short: as §3
Klebsiella pneumoniae [10] = test: Antibacterial activity against Klebsiella pneumoniae at 200 ug/ml after 24 hrs by twofold serial dilution method; assay type: functional, organism-based
Escherichia coli [11] = test: Antibacterial activity against Escherichia coli NCIM 2345 at 200 ug/ml after 24 hrs by twofold serial dilution method; assay type: functional, organism-based
Pseudomonas aeruginosa [12] = test: Antibacterial activity against Pseudomonas aeruginosa NCIM 2035 after 24 hrs by twofold serial dilution method; assay type: functional; conditions: NCIM 2035, 24 h; in short: as §2
Aspergillus flavus [13] = test: Antifungal activity against Aspergillus flavus NCIM 539 at 200 ug/ml after 72 to 96 hrs by twofold serial dilution method; assay type: functional, organism-based
Bacillus subtilis [14] = test: Antibacterial activity against Bacillus subtilis NCIM 2439 at 200 ug/ml after 24 hrs by twofold serial dilution method; assay type: functional, organism-based
Candida albicans [15] = test: Antifungal activity against Candida albicans-6 NCIM C27 at 200 ug/ml after 72 to 96 hrs by twofold serial dilution method; assay type: functional, organism-based
Candida albicans [16] = test: Antifungal activity against Candida albicans NCIM C27 at 200 ug/ml after 72 to 96 hrs by twofold serial dilution method; assay type: functional, organism-based
Pseudomonas aeruginosa [17] = test: Antibacterial activity against Pseudomonas aeruginosa NCIM 2035 at 200 ug/ml after 24 hrs by twofold serial dilution method; assay type: functional, organism-based

## COc1ccc([C@H]2N[C@@H](c3ccc(OC)cc3)C3CCCC2/C3=N\NC(=O)c2ccncc2)cc1
[1]
  Activity: 73.07%
[2]
  Activity: 83.02%
Bacillus subtilis [3]
  MIC: 200 µg/mL (≈ 425 µM)
Klebsiella pneumoniae [4]
  MIC: 200 µg/mL (≈ 425 µM)
Escherichia coli [5]
  MIC: 100 µg/mL (≈ 213 µM)
Staphylococcus aureus
  MIC: 100 µg/mL (≈ 213 µM)
Candida albicans [6]
  MIC: 100 µg/mL (≈ 213 µM)
Candida albicans [7]
  MIC: 200 µg/mL (≈ 425 µM)
Aspergillus niger
  MIC: 200 µg/mL (≈ 425 µM)
Candida albicans [8]
  MIC: 100 µg/mL (≈ 213 µM)
Aspergillus flavus [9]
  MIC: 200 µg/mL (≈ 425 µM)

## Cc1ccc([C@H]2N[C@@H](c3ccc(C)cc3)C3CCCC2/C3=N\NC(=O)c2ccncc2)cc1
[1]
  Activity: 72.03%
[2]
  Activity: 82.04%
Bacillus subtilis [3]
  MIC: 200 µg/mL (≈ 456 µM)
Klebsiella pneumoniae [10]
  Activity: inactive
Escherichia coli [11]
  Activity: inactive
Staphylococcus aureus
  MIC: 200 µg/mL (≈ 456 µM)
Pseudomonas aeruginosa [12]
  MIC: 100 µg/mL (≈ 228 µM)
Candida albicans [6]
  MIC: 200 µg/mL (≈ 456 µM)
Candida albicans [7]
  MIC: 100 µg/mL (≈ 228 µM)
Aspergillus niger
  MIC: 100 µg/mL (≈ 228 µM)
Candida albicans [8]
  MIC: 100 µg/mL (≈ 228 µM)
Aspergillus flavus [13]
  Activity: inactive

## COc1cccc([C@H]2N[C@@H](c3cccc(OC)c3)C3CCCC2/C3=N\NC(=O)c2ccncc2)c1
[1]
  Activity: 77.18%
[2]
  Activity: 87.06%
Bacillus subtilis [3]
  MIC: 50 µg/mL (≈ 106 µM)
Klebsiella pneumoniae [4]
  MIC: 100 µg/mL (≈ 213 µM)
Escherichia coli [5]
  MIC: 200 µg/mL (≈ 425 µM)
Staphylococcus aureus
  MIC: 200 µg/mL (≈ 425 µM)
Pseudomonas aeruginosa [12]
  MIC: 200 µg/mL (≈ 425 µM)
Candida albicans [6]
  MIC: 200 µg/mL (≈ 425 µM)
Candida albicans [7]
  MIC: 100 µg/mL (≈ 213 µM)
Aspergillus niger
  MIC: 100 µg/mL (≈ 213 µM)
Candida albicans [8]
  MIC: 200 µg/mL (≈ 425 µM)
Aspergillus flavus [9]
  MIC: 100 µg/mL (≈ 213 µM)

## O=C(N/N=C1\C2CCCC1[C@H](c1ccccc1)N[C@@H]2c1ccccc1)c1ccncc1
[1]
  Activity: 77.76%
[2]
  Activity: 87.9%
Bacillus subtilis [14]
  Activity: inactive
Klebsiella pneumoniae [10]
  Activity: inactive
Escherichia coli [11]
  Activity: inactive
Staphylococcus aureus
  MIC: 100 µg/mL (≈ 244 µM)
Pseudomonas aeruginosa [12]
  MIC: 200 µg/mL (≈ 487 µM)
Candida albicans [15]
  Activity: inactive
Candida albicans [16]
  Activity: inactive
Aspergillus niger
  MIC: 200 µg/mL (≈ 487 µM)
Candida albicans [8]
  MIC: 100 µg/mL (≈ 244 µM)
Aspergillus flavus [13]
  Activity: inactive

## O=C(N/N=C1\C2CCCC1[C@H](c1ccc(Cl)cc1)N[C@@H]2c1ccc(Cl)cc1)c1ccncc1
[1]
  Activity: 75.61%
[2]
  Activity: 85.22%
Bacillus subtilis [3]
  MIC: 100 µg/mL (≈ 209 µM)
Klebsiella pneumoniae [4]
  MIC: 100 µg/mL (≈ 209 µM)
Escherichia coli [5]
  MIC: 50 µg/mL (≈ 104 µM)
Staphylococcus aureus
  MIC: 50 µg/mL (≈ 104 µM)
Pseudomonas aeruginosa [12]
  MIC: 100 µg/mL (≈ 209 µM)
Pseudomonas aeruginosa [17]
  Activity: inactive
Candida albicans [6]
  MIC: 100 µg/mL (≈ 209 µM)
Candida albicans [7]
  MIC: 100 µg/mL (≈ 209 µM)
Aspergillus niger
  MIC: 100 µg/mL (≈ 209 µM)
Candida albicans [8]
  MIC: 50 µg/mL (≈ 104 µM)
Aspergillus flavus [9]
  MIC: 200 µg/mL (≈ 417 µM)

## CC1(C)S[C@@H]2[C@H](NC(=O)Cc3ccccc3)C(=O)N2[C@H]1C(=O)O [PENICILLIN G]
Bacillus subtilis [3]
  MIC: 25 µg/mL (≈ 74.8 µM)
Klebsiella pneumoniae [4]
  MIC: 12.5 µg/mL (≈ 37.4 µM)
Escherichia coli [5]
  MIC: 50 µg/mL (≈ 150 µM)
Staphylococcus aureus
  MIC: 12.5 µg/mL (≈ 37.4 µM)
Pseudomonas aeruginosa [12]
  MIC: 50 µg/mL (≈ 150 µM)

## O=C(N/N=C1\C2CCCC1[C@H](c1cccc(Cl)c1)N[C@@H]2c1cccc(Cl)c1)c1ccncc1
[1]
  Activity: 75.42%
[2]
  Activity: 85.34%
Bacillus subtilis [3]
  MIC: 100 µg/mL (≈ 209 µM)
Klebsiella pneumoniae [4]
  MIC: 50 µg/mL (≈ 104 µM)
Escherichia coli [5]
  MIC: 50 µg/mL (≈ 104 µM)
Staphylococcus aureus
  MIC: 100 µg/mL (≈ 209 µM)
Pseudomonas aeruginosa [12]
  MIC: 100 µg/mL (≈ 209 µM)
Candida albicans [6]
  MIC: 50 µg/mL (≈ 104 µM)
Candida albicans [7]
  MIC: 200 µg/mL (≈ 417 µM)
Aspergillus niger
  MIC: 100 µg/mL (≈ 209 µM)
Candida albicans [8]
  MIC: 200 µg/mL (≈ 417 µM)
Aspergillus flavus [9]
  MIC: 200 µg/mL (≈ 417 µM)

## CN[C@@H]1[C@H](O[C@H]2[C@H](O[C@H]3[C@H](O)[C@@H](O)[C@H](N=C(N)N)[C@@H](O)[C@@H]3N=C(N)N)O[C@@H](C)[C@]2(O)C=O)O[C@@H](CO)[C@H](O)[C@H]1O [STREPTOMYCIN]
Bacillus subtilis [3]
  MIC: 12.5 µg/mL (≈ 21.5 µM)
Klebsiella pneumoniae [4]
  MIC: 50 µg/mL (≈ 86 µM)
Escherichia coli [5]
  MIC: 12.5 µg/mL (≈ 21.5 µM)
Staphylococcus aureus
  MIC: 50 µg/mL (≈ 86 µM)
Pseudomonas aeruginosa [12]
  MIC: 25 µg/mL (≈ 43 µM)

## C[C@@H]1[C@H](O)[C@@H](C)/C=C/C=C/C=C/C=C/C=C/C=C/C=C/[C@H](O[C@@H]2O[C@H](C)[C@@H](O)[C@H](N)[C@@H]2O)C[C@@H]2O[C@](O)(C[C@@H](O)C[C@@H](O)[C@H](O)CC[C@@H](O)C[C@@H](O)CC(=O)O[C@H]1C)C[C@H](O)[C@H]2C(=O)O [AMPHOTERICIN B]
Candida albicans [6]
  MIC: 25 µg/mL (≈ 27.1 µM)
Candida albicans [7]
  MIC: 25 µg/mL (≈ 27.1 µM)
Aspergillus niger
  MIC: 50 µg/mL (≈ 54.1 µM)
Candida albicans [8]
  MIC: 25 µg/mL (≈ 27.1 µM)
Aspergillus flavus [9]
  MIC: 50 µg/mL (≈ 54.1 µM)

## O=C(N/N=C1\C2CCCC1[C@H](c1ccc(F)cc1)N[C@@H]2c1ccc(F)cc1)c1ccncc1
[1]
  Activity: 76.63%
[2]
  Activity: 86.12%
Bacillus subtilis [3]
  MIC: 50 µg/mL (≈ 112 µM)
Klebsiella pneumoniae [10]
  Activity: inactive
Escherichia coli [5]
  MIC: 100 µg/mL (≈ 224 µM)
Staphylococcus aureus
  MIC: 50 µg/mL (≈ 112 µM)
Pseudomonas aeruginosa [12]
  MIC: 100 µg/mL (≈ 224 µM)
Candida albicans [6]
  MIC: 50 µg/mL (≈ 112 µM)
Candida albicans [7]
  MIC: 50 µg/mL (≈ 112 µM)
Aspergillus niger
  MIC: 100 µg/mL (≈ 224 µM)
Candida albicans [8]
  MIC: 50 µg/mL (≈ 112 µM)
Aspergillus flavus [9]
  MIC: 100 µg/mL (≈ 224 µM)

## NNC(=O)c1ccncc1 [ISONIAZID]
[1]
  Activity: 98.42%
[2]
  Activity: 98.42%

From ChEMBL document CHEMBL1287649, “Synthesis and anti-tubercular and antimicrobial activities of some 2r,4c-diaryl-3-azabicyclo[3.3.1]nonan-9-one N-isonicotinoylhydrazone derivatives” (2010)
